SF1 activator – activators of human SF-1, primary screen, cell-based, CHO-K1, Gal4-SF-1 LBD, luciferase luminescence | 65,000 tested, 1.9% active | activation, % at 10 µM | CHO-K1 Gal4-SF-1 LBD luciferase reporter; % increase over DMSO SF-1-specific signal | Steroidogenic factor 1 (Homo sapiens), Q13285;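 active = activation above the mean activation of all tested compounds plus 3 SD, cut at about 50% in these data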
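Test system: CHO-K1 cells co-transfected with Gal4 DBD–human SF-1 LBD, 5xGal4 luciferase reporter. Quantity: 4,000 cells per well. Compound: 10 µM only. Incubation: compound added 1 h post-seeding, 20 h exposure at 37 °C, 5% CO2. Detection: SteadyLite luciferase luminescence. Replication: one test per compound.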
RORa activator – activators of orphan receptor RORA, primary screen, cell-based, luminescence; CHO-K1 Gal4-RORA LBD luciferase reporter; percent increase over mock-subtracted basal signal; activation, % at 10 µM; 65,000 tested, 1.5% active; AID 560, 2006;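 active = activation above the mean of all tested compounds plus 3 SD, cut at about 49% in these data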;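 also: 0% = DMSO-treated RORA cells and 100% = added signal equal to DMSO minus mock-transfected cells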
M1 antagonist – antagonists of rat M1 muscarinic receptor. Muscarinic acetylcholine receptor M1 (Rattus norvegicus), P08482. CHO-M1 cells, Fluo-4 calcium, ACh EC80 antagonist mode; hits give low values. AID 628, 2007. B-score at 10 µM. 64,000 tested, 3.4% active;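 active = calcium fluorescence response, raw or row-and-column corrected B-score, differing from the plate sample mean either way at a set confidence level, mostly lower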
S1P3 agonist – human S1P3 receptor agonists, primary screen, cell-based, primary and confirmation, NFAT-BLA reporter. 60,000 tested, 0.1% active. S1P3 NFAT-BLA reporter cells, agonism, FRET ratio; relative to 1 µM S1P, basal subtracted. activation, % at 4.5 µM. AID 373, 2006;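 active = activation above the screen-wide mean plus 3 SD, cut at about 4.5% in these data, passing the limit was not always enough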
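material = human S1P3 NFAT-BLA reporter CHO cells | schedule = 4 h compound at 37 °C, 2 h substrate at RT | measured by = fluorescent BLA substrate, ex 405 nm, em 460/535 nm ratio | controls = 1 µM S1P reference | replication = primary once, confirmation triplicate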
M1 agonist – M1 muscarinic receptor agonists, primary screen, CHO-M1 cells, Fluo-4 calcium, agonist mode; Fluo-4 calcium fluorescence; hits give high values; B-score at 10 µM; 64,000 tested, 3% active;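 active = fluorescence rise, raw or as B-score row- and column-corrected plate score, outside the 99.7% band of its plate's samples, either direction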
S1P1 ag-PAM – S1P1 agonists and agonism potentiators, primary screen, cell-based, primary and confirmation screens, CRE-bla reporter. S1P1 CRE-bla cells, forskolin, beta-lactamase FRET, potentiator mode; S1P1 agonist co-added at EC20, 2 nM; 100% = saturating reference agonist, 0% = basal. activation, % at 9.5 µM. 56,000 tested, 0.57% active;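 active = activation above a cutoff set at the mean activation of all tested compounds plus 3 SD, cut at about 54% in these data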;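 also: forskolin at 4 µM as EC80 and the EC20 agonist is SEW2871; 100% = SEW2871 at its EC100 plus forskolin at EC80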
M1 agonist conf – rat M1 muscarinic receptor agonists, confirmation, CHO-M1 cells, Fluo-4 calcium, duplicate retest. fluorescence change (max-min) at 10 µM. Fluo-4 calcium fluorescence, agonist mode; actives lie on both sides. shares compounds with M1 agonist. 1,700 tested, 19% active;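 active = fluorescence change differs from the solvent-only DMSO control mean at a set confidence level in both duplicate runs; inconclusive = differs from solvent-only control mean in just one of two runs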;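 also: an EC20 dose of acetylcholine follows compound addition during the same imaging run; raw fluorescence intensity difference in instrument units with no normalization to controls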
M4 agonist ctr – agonist activity at rat M4 receptor, confirmation, counter-screen for M1 allosteric modulator project, cell-based, agonist mode | fluorescence change (max-min) at 10 µM | 1,700 tested, 9% active | shares compounds with M1 agonist | CHO M4/Gqi5 cells, Fluo-4 calcium fluorescence; actives lie on both sides | AID 1741, 2009;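 active = fluorescence change differing from the plate's solvent-only control wells at 99.7% confidence in both duplicates, whether higher or lower; inconclusive = differs from solvent controls in only one of two duplicates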
Target sequence (P08485 whole entry, looked up): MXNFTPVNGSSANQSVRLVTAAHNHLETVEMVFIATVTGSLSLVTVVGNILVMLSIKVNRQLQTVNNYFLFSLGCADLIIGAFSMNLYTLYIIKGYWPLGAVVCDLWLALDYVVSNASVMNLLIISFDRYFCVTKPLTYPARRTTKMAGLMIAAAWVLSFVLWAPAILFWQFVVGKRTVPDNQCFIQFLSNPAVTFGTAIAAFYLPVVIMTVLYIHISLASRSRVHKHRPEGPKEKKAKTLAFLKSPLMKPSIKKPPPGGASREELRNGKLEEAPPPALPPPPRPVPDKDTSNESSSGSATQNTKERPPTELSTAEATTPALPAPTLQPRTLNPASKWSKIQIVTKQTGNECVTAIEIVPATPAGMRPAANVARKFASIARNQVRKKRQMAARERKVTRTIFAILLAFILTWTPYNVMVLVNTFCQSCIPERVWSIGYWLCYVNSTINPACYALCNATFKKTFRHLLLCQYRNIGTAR
* hit, by the source's call. Rows were chosen to be rich in hits. Some 8.8% of all compounds tested hit in one or more screens of this group.

Screening CC(NC(=O)COc1ccccc1)C(c1ccccc1)N1CCN(C)CC1 (stereo not given) returned SF1 activator 3, RORa activator -4, M1 antagonist -0.91 and M1 agonist -0.017.
OCC12COC(c3ccccc3)N1C(c1ccccc1)OC2 (stereo not given) was read as SF1 activator -2, RORa activator -10, M1 antagonist 0.8, S1P3 agonist 1, M1 agonist 8.3*, S1P1 ag-PAM 8, M1 agonist conf -16 and M4 agonist ctr inconclusive.
O=C(Nc1cccc(S(=O)(=O)c2cccc(NC(=O)C3CC3)c2)c1)C1CC1 was read as SF1 activator -15, RORa activator 1, M1 antagonist 0.56, S1P3 agonist 0, M1 agonist 2.8*, S1P1 ag-PAM 30, M1 agonist conf -9.3 and M4 agonist ctr -14.
For CCN(CC)c1ccc2c(c1)OC(N)=C(C#N)C2c1cccnc1 (stereo not given) the results were SF1 activator -65, RORa activator -26, M1 antagonist -4.6*, S1P3 agonist -2, M1 agonist 18*, S1P1 ag-PAM -42, M1 agonist conf 681* and M4 agonist ctr 652*.
Screening COc1ccccc1NC(=O)Nn1cnnc1 returned SF1 activator 21, RORa activator 1, M1 antagonist -0.4 and M1 agonist 0.083.
Screening COC(=O)c1ccc(CC(=O)c2ccc(O)cc2O)o1 returned SF1 activator 22, RORa activator -15, M1 antagonist 0.13, S1P3 agonist 0, M1 agonist 20*, S1P1 ag-PAM 14, M1 agonist conf 37 and M4 agonist ctr 11.
Screening Cc1ccsc1C1C=C(c2cccc(Br)c2)Nc2ncnn21 (stereo not given) returned SF1 activator 2, RORa activator -4, M1 antagonist -0.92, S1P3 agonist 0, M1 agonist 34*, S1P1 ag-PAM -2, M1 agonist conf 836* and M4 agonist ctr 793*.
For Cc1ccc(OCCN2CCN(C(=O)CCC(=O)Nc3nnc(C(C)C)s3)CC2)cc1 the results were SF1 activator -16, RORa activator -6, M1 antagonist -1.9, S1P3 agonist -1, M1 agonist 13*, S1P1 ag-PAM 6, M1 agonist conf 5.1 and M4 agonist ctr 0.75.
CCOC(=O)N1CCN(c2nc3ccccc3nc2C(C#N)S(=O)(=O)c2ccc(C)cc2)CC1 (stereo not given) was read as SF1 activator 5, RORa activator 24, S1P3 agonist -1 and S1P1 ag-PAM 9.
Screening O=C(c1ccncc1)c1ccc(N2CCN(C3CC(=O)N(Cc4ccccc4)C3=O)CC2)cc1 (stereo not given) returned SF1 activator 14, RORa activator 5, M1 antagonist -2.3*, S1P3 agonist -1, M1 agonist 20*, M1 agonist conf -25* and M4 agonist ctr -49.
Cc1cc(O)ccc1Nc1nc2ccccc2nc1Nc1ccc(O)cc1C was read as SF1 activator 7, RORa activator -5, M1 antagonist -0.23, S1P3 agonist 1, M1 agonist -0.75 and S1P1 ag-PAM -7.
Screening O=C(CN1CCN(c2ccccc2)CC1)Nc1ccc(-n2cnnn2)cc1 returned SF1 activator 8, RORa activator 3, M1 antagonist -0.44, S1P3 agonist 0, M1 agonist 51*, S1P1 ag-PAM -6, M1 agonist conf 1.1 and M4 agonist ctr -36.
`O=C(Nc1ccccc1)N1CCN(c2nc3ccccc3s2)CC1` gave SF1 activator -13, RORa activator -7, M1 antagonist 1.2, S1P3 agonist -1, M1 agonist 4.7*, S1P1 ag-PAM 0, M1 agonist conf -5.8 and M4 agonist ctr -13.
Cc1cc(NC(=O)COc2ncnc3sc(C)c(C)c23)no1 was read as SF1 activator 11, RORa activator -2, M1 antagonist 0.45, M1 agonist 15*, M1 agonist conf -11 and M4 agonist ctr -16.
Screening CC(C)(C)C(=O)NC(=C(Cl)Cl)P(=O)(O)O returned SF1 activator 2, RORa activator -3, S1P3 agonist 2 and S1P1 ag-PAM -6.
For COc1ccc(C2(O)CCN(CC(=O)Nc3nccs3)CC2)c(OC)c1 the results were SF1 activator 5, RORa activator -2, M1 antagonist -0.032, S1P3 agonist 0, M1 agonist -0.68 and S1P1 ag-PAM 12.
`CCOc1ccc(C2=CS/C(=C(\C#N)c3nnc4n3CCCCC4)N2CC)cc1` gave SF1 activator -2, RORa activator 12, M1 antagonist -0.056, M1 agonist 3.8*, M1 agonist conf -18 and M4 agonist ctr -38.
Screening Cc1cc(C)c(NC(=O)CN2CCN3CCCC3C2)c(C)c1 (stereo not given) returned SF1 activator -1, RORa activator -6, M1 antagonist -0.36, S1P3 agonist 2, M1 agonist -0.26 and S1P1 ag-PAM -38.
O=C(NCCCN1CCCC1=O)NC12CC3CC(CC(C3)C1)C2 was read as SF1 activator 6, RORa activator -11, M1 antagonist 0.13, S1P3 agonist 0, M1 agonist 5.7*, S1P1 ag-PAM -7, M1 agonist conf 3 and M4 agonist ctr -4.4.
Screening O=C(O)c1ccc(S(=O)(=O)NC2CCCc3ccccc32)cc1 (stereo not given) returned SF1 activator -3, RORa activator -9, M1 antagonist 0.33, S1P3 agonist -1, M1 agonist 2.9*, S1P1 ag-PAM 6, M1 agonist conf inconclusive and M4 agonist ctr inconclusive.
